One block for each compound: values may come before it. Calls of active or inactive are those of the source. The calls are words filed in the database; no cut-off is given here.
What was measured:
[1] = Inhibition of Saccharomyces cerevisiae alpha-glucosidase using p-nitrophenyl-alpha-D-glucopyranoside as substrate preincubated for 10 mins followed by substrate addition measured after 30 mins by microplate reader analysis
Procedure, shortened: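 α-Glucosidase 0.1 U/mL and p-NPG 1.0 mM in 0.1 M potassium phosphate pH 6.7; samples in DMSO. Inhibitor preincubated with enzyme 10 min at 37 °C, substrate added, 30 min at 37 °C, stopped with 1 M Na2CO3; absorbance 405 nm with blank correction. Five concentrations, triplicate; IC50 as mean ± SEM of three independent experiments.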

Mus musculus [2] = assay: Hypoglycemic effect in Kunming mouse assessed as reduction in fasting blood glucose level at 10 mg/kg, po measured at 1.5 to 9 hrs post dose by glucometry analysis; format: functional, organism-based
Procedure, shortened: (§1)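 Fasted normal Kunming mice (4–6 weeks) given single oral dose suspended in 0.5 % CMC–Na; control group received vehicle only. Tail-vein glucose measured by glucometer at 0, 1.5, 3, 5, 7 and 9 h after administration. Six mice per group; mean ± SEM, one-way ANOVA followed by Tukey's or Dunnett's test versus control.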

Mus musculus [3] = assay: Hypoglycemic effect in Kunming mouse model of STZ-induced diabetes assessed as reduction in fasting blood glucose level at 10 mg/kg, po measured at 1.5 to 9 hrs post dose by glucometry analysis; format: functional, organism-based
Procedure, shortened: (§2)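 STZ-diabetic Kunming mice (single i.p. streptozotocin 100 mg/kg in citrate buffer pH 4.5, fasting; glucose checked day 7), fasted, dosed orally in 0.5 % CMC–Na with vehicle-only controls. Tail-vein glucometer readings at 0, 1.5, 3, 5, 7 and 9 h post-dose; percent change relative to vehicle group. n = 6; mean ± SEM, one-way ANOVA with post-hoc test.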

Mus musculus [4] = assay: Hypoglycemic effect in Kunming mouse model of STZ-induced diabetes assessed as reduction in fasting blood glucose level at 100 mg/kg, po measured at 9 hrs post dose by glucometry analysis relative to control; format: functional; design: scale not given: the % may be the effect or the level left; procedure, shortened: as §2
Mus musculus [5] = assay: Hypoglycemic effect in Kunming mouse model of STZ-induced diabetes assessed as reduction in fasting blood glucose level at 50 mg/kg, po measured at 1.5 hrs post dose by glucometry analysis relative to control; format: functional; design: scale not given: the % may be the effect or the level left; procedure, shortened: as §2
Mus musculus [6] = assay: Hypoglycemic effect in Kunming mouse model of STZ-induced diabetes assessed as reduction in fasting blood glucose level at 100 mg/kg, po measured at 1.5 hrs post dose by glucometry analysis relative to control; format: functional; design: scale not given: the % may be the effect or the level left; procedure, shortened: as §2
Mus musculus [7] = assay: Antihyperglycemic effect in Kunming mouse assessed as reduction in postprandial blood glucose level at 50 and 100 mg/kg, po administered 30 mins before sucrose challenge measured after 30 to 90 mins by oral sucrose tolerance test; format: functional, organism-based
Procedure, shortened: (§3)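 Male/female unspecified Kunming mice, 4–6 weeks old, fasted. Oral dosing suspended in 0.5 % CMC–Na (controls given vehicle alone); sucrose 3 g/kg orally 30 min later. Six mice per group; mean ± SEM, one-way ANOVA with Tukey's or Dunnett's test.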

Mus musculus [8] = assay: Hypoglycemic effect in Kunming mouse model of STZ-induced diabetes assessed as reduction in fasting blood glucose level at 50 mg/kg, po measured at 9 hrs post dose by glucometry analysis relative to control; format: functional; design: scale not given: the % may be the effect or the level left; procedure, shortened: as §2
Mus musculus [9] = assay: Antihyperglycemic effect in Kunming mouse assessed as reduction in postprandial blood glucose level at 25 mg/kg, po administered 30 mins before sucrose challenge measured after 30 to 90 mins by oral sucrose tolerance test; format: functional, organism-based; procedure, shortened: as §3
Mus musculus [10] = assay: Hypoglycemic effect in Kunming mouse model of STZ-induced diabetes assessed as reduction in fasting blood glucose level at 100 mg/kg, po measured at 3 hrs post dose by glucometry analysis relative to control; format: functional; design: scale not given: the % may be the effect or the level left; procedure, shortened: as §2
Mus musculus [11] = assay: Hypoglycemic effect in Kunming mouse model of STZ-induced diabetes assessed as reduction in fasting blood glucose level at 50 mg/kg, po measured at 5 hrs post dose by glucometry analysis relative to control; format: functional; design: scale not given: the % may be the effect or the level left; procedure, shortened: as §2
Mus musculus [12] = assay: Antihyperglycemic effect in Kunming mouse model of STZ-induced diabetes assessed as reduction in postprandial blood glucose level at 50 and 100 mg/kg, po administered 30 mins before sucrose challenge measured after 30 to 90 mins by oral sucrose tolerance test; format: functional, organism-based
Procedure, shortened: (§4)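 Diabetes induced in Kunming mice (4–6 weeks) by single i.p. streptozotocin 100 mg/kg in citrate buffer pH 4.5 under fasting, glucose checked on day 7. Fasted mice dosed orally in 0.5 % CMC–Na (vehicle controls), then sucrose 3 g/kg orally after 30 min; tail-vein glucometer readings at 0–3.0 h post-load. n = 6; mean ± SEM, one-way ANOVA with post-hoc test.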

Mus musculus [13] = assay: Hypoglycemic effect in Kunming mouse model of STZ-induced diabetes assessed as reduction in fasting blood glucose level at 100 mg/kg, po measured at 7 hrs post dose by glucometry analysis relative to control; format: functional; design: scale not given: the % may be the effect or the level left; procedure, shortened: as §2
[14] = Competitive inhibition of Saccharomyces cerevisiae alpha-glucosidase using p-nitrophenyl-alpha-D-glucopyranoside as substrate by Lineweaver-Burk plot analysis
Procedure, shortened: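 Enzyme kinetics run with rising concentrations of 4-nitrophenyl α-D-glucopyranoside and of inhibitor; mode of inhibition assigned from Lineweaver–Burk plots under Michaelis–Menten kinetics.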

Mus musculus [15] = assay: Antihyperglycemic effect in Kunming mouse model of STZ-induced diabetes assessed as reduction in postprandial blood glucose level at 25 mg/kg, po administered 30 mins before sucrose challenge measured after 30 to 90 mins by oral sucrose tolerance test; format: functional, organism-based; procedure, shortened: as §4
Mus musculus [16] = assay: Hypoglycemic effect in Kunming mouse model of STZ-induced diabetes assessed as reduction in fasting blood glucose level at 50 mg/kg, po measured at 3 hrs post dose by glucometry analysis relative to control; format: functional; design: scale not given: the % may be the effect or the level left; procedure, shortened: as §2
Mus musculus [17] = assay: Hypoglycemic effect in Kunming mouse model of STZ-induced diabetes assessed as reduction in fasting blood glucose level at 100 mg/kg, po measured at 5 hrs post dose by glucometry analysis relative to control; format: functional; design: scale not given: the % may be the effect or the level left; procedure, shortened: as §2
Mus musculus [18] = assay: Hypoglycemic effect in Kunming mouse assessed as reduction in fasting blood glucose level at 25 to 100 mg/kg, po measured at 1.5 to 9 hrs post dose by glucometry analysis; format: functional, organism-based; procedure, shortened: as §1
Mus musculus [19] = assay: Hypoglycemic effect in Kunming mouse model of STZ-induced diabetes assessed as reduction in fasting blood glucose level at 50 mg/kg, po measured at 7 hrs post dose by glucometry analysis relative to control; format: functional; design: scale not given: the % may be the effect or the level left; procedure, shortened: as §2

IC50 [1]: 720 µM
Structure (SMILES): C[C@@H]1O[C@@H](O[C@@H]2[C@@H](O)[C@H](O)[C@H](O[C@H]3[C@H](O)[C@@H](O)C(O)O[C@@H]3CO)O[C@H]2CO)[C@@H](O)[C@H](O)[C@H]1N[C@H]1C=C(CO)[C@@H](O)[C@H](O)[C@H]1O (stereo partly drawn)

Structure (SMILES): COc1ccc(Cl)cc1C(=O)NCCc1ccc(S(=O)(=O)NC(=O)NC2CCCCC2)cc1
Activity (Mus musculus [2]): Active | Activity (Mus musculus [3]): Active

IC50 [1]: 84.5 µM
Structure (SMILES): O=c1c(O)c(-c2cc(O)c(OCCO)c(O)c2)oc2cc(O)cc(O)c12

IC50 [1]: 9.3 µM | Ki [14]: 10.3 µM
Structure (SMILES): Cc1ccc(S(=O)(=O)N(CCO)CCOc2c(O)cc(-c3oc4cc(O)cc(O)c4c(=O)c3O)cc2O)cc1
Activity (Mus musculus [4]): 67.3% | Activity (Mus musculus [5]): 27.8% | Activity (Mus musculus [6]): 37% | Activity (Mus musculus [7]): Active | Activity (Mus musculus [8]): 61.5% | Activity (Mus musculus [9]): inactive | Activity (Mus musculus [10]): 45.1% | Activity (Mus musculus [11]): 47.3% | Activity (Mus musculus [12]): Active | Activity (Mus musculus [13]): 65.4% | Activity (Mus musculus [15]): inactive | Activity (Mus musculus [16]): 35.9% | Activity (Mus musculus [17]): 60% | Activity (Mus musculus [18]): inactive | Activity (Mus musculus [19]): 59.6%

IC50 [1]: 838 µM
Structure (SMILES): C[C@@H]1O[C@@H](Oc2c(-c3cc(O)c(O)c(O)c3)oc3cc(O)cc(O)c3c2=O)[C@H](O)[C@H](O)[C@H]1O

IC50 [1]: 233 µM
Structure (SMILES): O=c1c(O)c(-c2cc(O)c(OCCOCCOCCO)c(O)c2)oc2cc(O)cc(O)c12

IC50 [1]: 43.8 µM
Structure (SMILES): O=c1c(O)c(-c2cc(O)c(OCCOCCO)c(O)c2)oc2cc(O)cc(O)c12

IC50 [1]: 463 µM
Structure (SMILES): O=c1c(O)c(-c2cc(O)c(OCCOCCOCCOCCO)c(O)c2)oc2cc(O)cc(O)c12

IC50 [1]: 41.1 µM
Structure (SMILES): O=c1c(O)c(-c2cc(O)c(OCCN(CCO)c3ccccc3)c(O)c2)oc2cc(O)cc(O)c12

IC50 [1]: 319 µM
Structure (SMILES): O=c1c(O)c(-c2cc(O)c(O)c(O)c2)oc2cc(O)cc(O)c12 [MYRICETIN]

IC50 [1]: 634 µM
Structure (SMILES): O=C1c2c(O)cc(O)cc2O[C@H](c2cc(O)c(O)c(O)c2)[C@H]1O [AMPELOPSIN]
